Drawing on ChEMBL document CHEMBL2163188, “Discovery of piragliatin--first glucokinase activator studied in type 2 diabetic patients” (J Med Chem, 2012), this text covers Activity for one compound.

Data set [1] deals with Rattus norvegicus. Nature of the data set: Hepatic toxicity in Wistar rat assessed as lipidosis at 30 to 300 mg/kg, po qd for 5 days by Oil Red O staining. More on the design: dose 30-300 mg/kg, route oral. The conditions noted are these: in vivo, 120 h. Type of data set: organism-based. Summed up:
(§1)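 Five-day rat study with daily oral dosing. Blood glucose was measured on day 3. Hepatic lipidosis was assessed at study end by Oil Red O staining of liver.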

Data set [2] concerns Rattus norvegicus. Nature of the data set: Antidiabetic activity in Wistar rat assessed as reduction of glucose level at 30 to 300 mg/kg, po qd for 5 days measured in day 3. Format: functional, organism-based. Put shortly: as §1
The target of data set [3] is T1, Hexokinase-4 (Homo sapiens) (UniProt P35557).
T1 sequence (whole entry): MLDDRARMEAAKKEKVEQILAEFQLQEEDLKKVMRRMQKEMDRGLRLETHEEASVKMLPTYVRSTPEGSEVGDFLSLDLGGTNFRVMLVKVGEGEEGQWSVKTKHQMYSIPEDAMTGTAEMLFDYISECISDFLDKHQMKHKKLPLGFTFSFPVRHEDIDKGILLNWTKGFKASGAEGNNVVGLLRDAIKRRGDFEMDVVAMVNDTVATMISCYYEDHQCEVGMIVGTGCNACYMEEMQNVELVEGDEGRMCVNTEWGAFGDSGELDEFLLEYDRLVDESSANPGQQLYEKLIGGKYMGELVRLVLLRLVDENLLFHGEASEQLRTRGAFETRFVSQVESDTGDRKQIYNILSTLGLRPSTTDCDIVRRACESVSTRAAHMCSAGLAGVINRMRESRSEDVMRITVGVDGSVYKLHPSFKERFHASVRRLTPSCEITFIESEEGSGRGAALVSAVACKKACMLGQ
Nature of the data set: Activation of human recombinant glucokinase assessed as concentration required for 1.5 fold increase in enzymatic activity. Summed up: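 Human recombinant GK; activator at fixed concentrations from ∼0.010 to 30 μM, each in duplicate, with glucose held at 5 mM. SC1.5 is the activator concentration giving a 1.5-fold rise in enzymatic activity over untreated GK. Assay CV was about 15%.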

Active and inactive are the calls of the source. The rule behind the calls is not given here.

Turning to `CS(=O)(=O)c1ccc(C(CC2CCCC2)C(=O)NC(N)=S)cc1` (racemic), the Activity entry in data set [1] is “Toxic”; in data set [3] it was 45 µM. Further, the outcome in data set [2] was inactive.
